C2C12 statin = suppressors of statin myotoxicity in C2C12 myotubes, primary screen, cell-based, single point, plate reader. AID 602340, 2012. 330,000 tested, 0.78% active. C2C12 myotubes + simvastatin, ATP luminescence, 48 h; scaled: DMSO 0, geranylgeraniol control 100. rescue of ATP level, % at 7.49 µM;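 active = mean ATP rescue above about 67%, or every replicate alone reaching that limit, limit read from the data, passing the limit was not always enough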;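 also: myotubes were challenged with 10 µM simvastatin during compound exposure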
Cneo AK release = Cryptococcus neoformans cell lysis inducers, primary screen, AK release luminescence, single concentration | C. neoformans lysis, adenylate kinase release luminescence, 4 h; normalised: neutral wells 0, clomiphene wells 100 | lysis activity, % at 15 µM | 360,000 tested, 0.2% active | AID 651654, 2012;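 active = mean lysis activity across replicates of at least 80%, whatever share of replicates individually reach that level; inactive = mean lysis activity below 80%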
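Assay system: C. neoformans cells. Amount: yeast cell density of 5 × 10^6 cells/mL. Technique: AK luminescence. Buffer or medium: YPD. Times: static 4 h at 37 °C with compound, 1 h detection. Dosing: single-point compound dose. Read-out: lysis from increased AK signal.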
SIRT5 inh = SIRT5 desuccinylase inhibitors, primary screen, biochemical, fluorescence imaging, single point, set 5 | NAD-dependent protein deacylase sirtuin-5, mitochondrial (Homo sapiens), Q9NXA8 | 330,000 tested, 1.1% active | inhibition, % at 15 µM | AID 652115, 2013 | Purified SirT5, succinyl-peptide AMC, trypsin-coupled fluorescence; in the data active = inhibition above about 15%
Target sequence (Q9NXA8 whole entry, looked up): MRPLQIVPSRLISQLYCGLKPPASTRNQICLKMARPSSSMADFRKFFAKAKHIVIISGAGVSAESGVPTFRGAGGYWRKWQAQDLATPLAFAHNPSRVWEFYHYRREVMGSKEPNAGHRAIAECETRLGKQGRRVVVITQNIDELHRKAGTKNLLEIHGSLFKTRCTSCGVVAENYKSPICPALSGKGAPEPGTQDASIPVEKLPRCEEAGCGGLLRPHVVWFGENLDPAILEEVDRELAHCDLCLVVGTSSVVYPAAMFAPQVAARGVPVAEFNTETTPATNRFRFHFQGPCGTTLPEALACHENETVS
S100A4 MyoIIA = inhibitors of S100A4-myosin IIA peptide binding, primary screen, biochemical, fluorescence polarization, TAMRA-MyoIIA peptide; Protein S100-A4 (Homo sapiens), P26447; inhibition, % at 10.7 µM; 360,000 tested, 0.14% active;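 active = mean inhibition of at least 70% across replicates, with every replicate also reaching that level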
Target sequence (P26447 whole entry, looked up): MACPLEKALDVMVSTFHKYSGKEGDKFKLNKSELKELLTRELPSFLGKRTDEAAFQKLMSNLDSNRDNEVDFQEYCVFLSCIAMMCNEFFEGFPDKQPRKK
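incubation = readout 5 min after mixing, signal stable up to 60 min | system = S100A4 monomer protein | buffer or medium = HEPES pH 7.2 with CaCl2, KCl, NaCl, DTT, Triton | benchmarks = neutral control DMSO, positive control TFP | also added = fluorescent myosin IIA peptide, 5 nM | compound dosing = one concentration per compound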
rRNA inh HTS = reduced GFP signal of wild-type E. coli, primary screen, bacterial rRNA inhibitor project, GFP/RFP fluorescence, OD600, single point; E. coli WT GFP vs humanized-ribosome RFP mutants, 24 h; stronger effect = lower value; DMSO median 0, no signal -100; GFP signal change (wild-type ribosome), % (test concentration not listed); 350,000 tested, 1.6% active; AID 720706, 2013;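 active = significant combined selectivity score with lowered wild-type GFP, culture density cut under 30%, mutant RFP and density less affected; inactive = any of these conditions unmet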
PGC1a acetyl inh = inhibitors of PGC1a acetylation signal, primary screen, cell-based, U2OS, AlphaScreen, inhibitor mode. inhibition, % at 15.6 µM. 350,000 tested, 0.17% active. AlphaScreen anti-acetyl-lysine; with virally co-expressed GCN5 acetyltransferase. AID 651687, 2012;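 active = every replicate shows inhibition of at least 40%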;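 also: 0% = neutral control wells and 100% = positive control wells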
Active calls of the source: *; / = no result given. A selection: hits, their analogues and other compounds. The true share with any hit is near 3%.

SMILES | C2C12 statin | Cneo AK release | SIRT5 inh | S100A4 MyoIIA | rRNA inh HTS | PGC1a acetyl inh
C[C@@H]1CN([C@H](C)CO)C(=O)Cc2cc(NC(=O)CCC(F)(F)F)ccc2O[C@H]1CN(C)Cc1ccc(Oc2ccccc2)cc1 | 102.3* | -1.2 | 1.8 | / | -8.1 | -3.8
COc1cccc(/C=C2\SC(=S)N(CCCC(=O)Nc3ccc(C(=O)O)cc3)C2=O)c1 | -2.3 | -0.3 | -0.8 | 12.8 | 9.3 | /
COc1ccccc1Oc1ccc2c(c1)C(=O)N(c1ccc(O)cc1)C2=O | 127.5* | 0.5 | / | / | / | -0.1
COc1ccc(NC(=O)Nc2ccc3c(c2)CC(=O)N([C@H](C)CO)C[C@@H](C)[C@@H](CN(C)Cc2ccc(C(=O)O)cc2)O3)cc1 | -10.5 | -1.3 | 0.8 | 2.4 | 6.6 | -1.4
Cc1cc(Cl)nc(-n2nc(C)cc2C)n1 | / | -0.5 | 0.5 | -0.4 | -32.4* | 8.0
COc1ccc2c(c1)Sc1ccccc1N2 | / | / | / | -10.2 | -13.0 | /
CS(=O)(=O)N1[C@H](C(=O)NCC2CC2)[C@@H](CO)[C@@H]2Cn3c(ccc(-c4ccccc4F)c3=O)[C@@H]21 | / | / | -7.8 | 7.1 | -2.8 | /
COc1ccccc1CNC(=O)C[C@H]1CC[C@H]2[C@@H](COC[C@H](O)CN2C(=O)Nc2ccc(F)cc2)O1 | 1.8 | 2.8 | 4.4 | -34.7 | 0.5 | 1.3
CC(C)OCCCn1c(SCC(=O)N2CCc3ccccc32)nc2ccccc2c1=O | / | / | 20.6* | -3.5 | 2.1 | /
CC1=C(C(=O)OCc2ccccc2)C(c2ccc(-c3ccccc3)cc2)NC(=O)N1CCCCCC(=O)O (centres undefined) | -2.1 | -2.1 | 13.9 | 2.4 | -34.4* | -10.8
C[C@H](CO)N1C[C@H](C)[C@H](CN(C)Cc2cccnc2)Oc2cc(C#CCN(C)C)ccc2S1(=O)=O | -13.8 | 6.3 | -3.9 | -9.7 | 1.5 | 4.8
CC(=O)N1CCCCN2[C@@H](CO)[C@H](c3ccc(Br)cc3)[C@@H]2C1 | 2.1 | 0.3 | 17.0* | 5.8 | 3.2 | 1.6
COc1cc(CNCCO)cc(Br)c1OCc1cccs1 | / | / | / | / | / | -13.3
C[C@H]1CN([C@@H](C)CO)S(=O)(=O)c2ccc(C#CC3CCCC3)cc2O[C@@H]1CN(C)C(=O)Nc1cc(F)ccc1F | -9.9 | -1.5 | 19.7* | -42.6 | 1.8 | 8.2
COc1ccc(CCCC(=O)N/N=C\c2cccs2)cc1 | / | / | 1.4 | -4.2 | -22.9* | 12.2
Cc1onc(-c2ccccc2)c1-c1nnc(-c2ccccc2C(F)(F)F)o1 | 21.1 | -2.1 | -3.6 | -4.3 | -19.9* | /
COc1ccc(NC(=O)N[C@@H]2CC[C@H](CCn3cc(-c4ccccc4F)nn3)O[C@H]2CO)cc1 | 7.5 | 4.4 | 1.0 | 1.3 | -1.2 | 61.6*
Cc1cc(OCc2nn[nH]n2)c2c(C)c(CC(=O)O)c(=O)oc2c1 | -0.6 | 0.4 | / | / | / | 1.6
CSc1nc(N2CCOCC2)c2c(c1C#N)CC(C)(C)OC2 | / | / | / | / | / | -21.0
O=C(COC(=O)CSc1ccc([N+](=O)[O-])cc1)NCc1cccs1 | -13.1 | 1.9 | 15.5* | -2.8 | -0.5 | /
O=C(C(=NNc1ccccc1)c1ccccc1)c1ccccc1 | 7.1 | -1.0 | / | -0.4 | -8.6 | -0.7
CC(C)C#Cc1ccc([C@@H]2[C@H](CO)N3CCCCN(C(=O)c4ccc5c(c4)OCO5)C[C@@H]23)cc1 | / | 110.9* | -1.0 | -2.5 | -31.8 | -1.7
Cc1ccc(NC(=O)COCC(=O)Nc2ccc(C)cc2)cc1 | -11.9 | -4.1 | 0.0 | 4.1 | 0.9 | 13.1
CCN1[C@H](C(=O)Nc2ccccc2)[C@@H](CO)[C@@H]2Cn3c(ccc(-c4ccccc4)c3=O)[C@@H]21 | 20.4 | 0.9 | -2.6 | 9.8 | -3.3 | /
CC[C@@H]1C/C=C\C[C@H](c2ccc(OC)cc2OC)NC(=O)[C@H](C)CC(=O)N1 | / | / | / | / | 3.0 | /
SMILES | C2C12 statin | Cneo AK release | SIRT5 inh | S100A4 MyoIIA | rRNA inh HTS | PGC1a acetyl inh
C[C@@H]1CN([C@@H](C)CO)C(=O)c2cc(NC(=O)Cn3cnnn3)ccc2O[C@@H]1CN(C)S(=O)(=O)c1ccc(Cl)cc1 | -23.5 | / | 4.0 | -23.6 | 4.3 | -0.6
CC(C)NC(=O)Nc1ccc2c(c1)C(=O)N([C@@H](C)CO)C[C@@H](C)[C@H](CN(C)C(=O)NC1CCCCC1)OCCCC[C@H](C)O2 | / | 11.1 | 3.6 | -3.2 | 0.9 | 11.1
CC(C)(C)c1[nH]nc2c1C(c1ccoc1)C(C#N)=C(N)O2 (centres undefined) | 91.8* | 6.5 | / | / | / | 12.2
O=C(C[C@@H]1CC[C@@H](NC(=O)Nc2cc(F)ccc2F)[C@H](CO)O1)NCc1ccc2c(c1)OCO2 | -10.7 | 3.4 | 3.5 | 0.6 | -9.1 | -1.6
C[C@H](CO)N1C[C@H](C)[C@H](CN(C)S(=O)(=O)c2cccc(C#N)c2)OCc2ccccc2-c2ccccc2C1=O | -4.5 | -1.5 | 3.0 | -3.8 | 0.6 | 2.4
COc1cccc(CNC(=O)c2cccnc2Sc2ccc(C)cc2C)c1 | 4.0 | 2.5 | -1.3 | -13.2 | -31.0* | -5.2
O=C(CCN1CCCCC1)N[C@@H]1CC[C@@H](CCn2cc(-c3ccccc3)nn2)O[C@@H]1CO | 12.0 | -0.4 | 0.1 | 9.3 | -0.1 | -6.8
CCOC(=O)C1(CC2CCCCO2)CCN(C(=O)Nc2ccc(C(=O)OC)cc2)CC1 (centres undefined) | 1.6 | -0.4 | -0.7 | -13.8 | -19.1* | 5.3
Cn1c(SCC(=O)N(Cc2ccccc2)C(C)(C)C)nc2ccccc21 | / | 5.8 | -1.0 | -3.2 | -30.8* | -14.2
COc1ccc(S(=O)(=O)N[C@@H]2CC[C@@H](CC(=O)NCCc3ccccc3)O[C@H]2CO)cc1 | -5.2 | / | / | -21.5 | 2.0 | 5.3
CCCCN(CCCC)S(=O)(=O)c1ccc(NC(=O)CN2CCOCC2)cc1 | 129.7* | 0.1 | -3.1 | -5.8 | -43.8 | -1.9

Source: PubChem BioAssay (Broad Institute)
